PAX8 reporter – lowers PAX8-driven luciferase in RMG-I cells | inhibition, % at 12.6 µM | hit rate 1.2% among 360,000 | RMG-I TPO-luciferase reporter, SteadyGlo, 24 h | AID 652154;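 active = mean replicate inhibition at least 60% with every replicate also reaching 60%; inconclusive = only one of the two criteria is met; inactive = mean below 60% and not all replicates reaching 60%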;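 also: luciferase light reporting Pax8 driven TPO promoter activity; plate controls were median of neutral control wells for no effect and mitoxantrone controls for full effect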
FN deposit inh – fibronectin deposition inhibition; AH1F fibroblasts, Alexa488-fibronectin deposition fluorescence, overnight; inhibition, % at 12.6 µM; hit rate 0.086% among 350,000;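 active = mean inhibition across replicates of 30% or more, regardless of how many single replicates reach that level; inconclusive = mean under 30% yet at least half of replicates reach 30%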;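 also: positive control wells lacked labelled fibronectin entirely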
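Test system: AH1F fibroblast monolayer depositing Alexa488-labelled fibronectin into matrix. Input: 10000 cells per well. Technique: fluorescence, ex 485 nm, em 525 nm. Buffer or medium: DMEM plus 2% serum, read in PBS. Timing: 1 h cell adhesion before compound, then overnight fibronectin incubation. Compound: single dose, pinned. Read-out basis: inhibition from reduced deposited-fibronectin fluorescence.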
FGF22 binding – binders of recombinant human FGF22 by thermal shift | Q9HCT0 | activity (Tm shift, normalised), % at 9.99 µM | hit rate 1.5% among 340,000 | SYPRO orange fluorescence; percent of sucrose octasulfate shift, DMSO zero;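 active = mean Tm shift, scaled 0 neutral to 100 positive control, at about 1.3% or above, every replicate too, limit read from the data; inconclusive = no clear call, values can overlap the other calls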
Target sequence (Q9HCT0 whole entry, looked up): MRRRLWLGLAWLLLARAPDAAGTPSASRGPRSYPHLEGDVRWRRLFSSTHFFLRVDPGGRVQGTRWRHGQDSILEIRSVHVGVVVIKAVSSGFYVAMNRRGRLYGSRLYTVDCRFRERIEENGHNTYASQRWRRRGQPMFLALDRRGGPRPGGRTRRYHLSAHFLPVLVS
EWS-Fli block – EWS/Fli transcriptional activity inhibition; hit rate 0.67% among 350,000; A673 NR0B1-luciferase reporter, viability-normalised; inhibition, % at 12.6 µM;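 active = mean inhibition of at least 50% after viability correction, with every replicate also passing that limit; inconclusive = mean reaches 50% but only one of two replicates passes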;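 also: firefly luciferase signal divided by Alamar Blue viability fluorescence both relative to DMSO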
HIV Env fusion – blocks HIV Env-driven cell-cell fusion; inhibition, % at 12.3 µM; AID 651610; hit rate 1.1% among 360,000; HeLa-JRFL Env/CEM21 cell fusion, luciferase;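 active = mean replicate inhibition score of at least 50 and every replicate individually at or above 50; inconclusive = only one of the two criteria met; inactive = mean below 50 and not all replicates reaching 50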;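 also: 0% = plate neutral controls and 100% = maraviroc near 300 nM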
PGC1a acetyl inh – PGC1a acetylation modulation, inhibitor mode. inhibition, % at 15.6 µM. U2OS PGC1a acetylation, AlphaScreen anti-acetyl-lysine; with virally co-expressed GCN5 acetyltransferase. hit rate 0.17% among 350,000;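 active = every replicate shows inhibition of at least 40%; inconclusive = mean inhibition at least 40% but some replicate below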;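 also: 0% = neutral control wells and 100% = positive control wells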
Numbers without * were called inactive; ? = inconclusive; / = not tested or not shown; [ ] = another dose, or the depositor's remark. Rows were chosen to be rich in hits. Some 3.1% of all compounds tested hit in one or more screens of this group.

SMILES	PAX8 reporter	FN deposit inh	FGF22 binding	EWS-Fli block	HIV Env fusion	PGC1a acetyl inh
CC(=O)Cc1nsc(Nc2ccc(Cl)cc2)n1	-92	/	43*	-62	-11	/
Cc1ccc(S(=O)(=O)N2C[C@H]3[C@H]4C(=O)N(c5ccccc5)C(=O)[C@H]4CC(=O)[C@H]3[C@@H]2c2ccc(Cl)cc2)cc1	13	4	0	-18	/	-4
CCCS(=O)(=O)N1CCCC(C(=O)NCCCOC(C)C)C1 (centres undefined)	/	/	/	/	/	64*
COC1=C(c2ccccc2)C(=O)c2ccccc2C1=O	11	3	/	/	-38	/
Cc1cccc(C(=O)NCC(=O)N2CCN(c3ccc(Cl)cc3)CC2)c1	-15	-5	0	9	-20	/
Nn1c(SCC(=O)Nc2nccs2)nnc1C1CC1	10	/	2.3*	-2	-5	/
CC(C)CN(C[C@H]1N[C@H](CO)[C@H]1c1ccccc1)C(=O)CN(C)C	-8	-5	0	4	/	3
CCc1ccc(C2=NNC(=Nc3cccc(S(=O)(=O)N(C)C)c3)SC2)cc1	104*	-15	0	36	80*	/
COc1ccc(CNC(=O)C[C@H]2CC[C@H](NC(=O)c3cccc(F)c3)[C@@H](CO)O2)cc1	-4	2	0	-3	-6[16.7 µM]	2
CCOP(=O)(OCC)c1nc(-c2ccc(Cl)cc2)oc1NCc1ccccc1	18	-7	43*	13	9	/
CCCc1cn(CC[C@@H]2CC[C@@H](NC(=O)Cc3cccnc3)[C@@H](CO)O2)nn1	8	2	0	0	4[16.7 µM]	-3
O=C(C[C@H]1C=C[C@H](NC(=O)Nc2cc(F)ccc2F)[C@@H](CO)O1)NCc1ccc2c(c1)OCO2	/	2	0	/	/	0
CCCC#Cc1ccc([C@H]2[C@@H](CO)N(C(C)=O)[C@@H]2CNC(=O)C2CCCC2)cc1	/	-15	/	11	/	/
CO/N=C/C(C(C)=O)C(=O)Nc1ccc(Cl)cc1Cl (centres undefined)	-9	0	43*	4	5	5
C[C@H](CO)N1C[C@H](C)[C@H](CN(C)Cc2cccnc2)Oc2ncc(-c3cccc(F)c3)cc2C1=O	/	-13	/	3	-5[16.7 µM]	/
Clc1ccc(-c2c[n+](Cc3ccc(Br)cc3)c3n2CCCCC3)cc1	35	-8	0	20	14	/
CCOP(=O)(O)c1cccc(OCCOCCOc2cccc(P(=O)(O)OCC)c2)c1	-10	5	44*	0	4	/
C[C@H](CO)N1C[C@H](C)[C@H](CN(C)Cc2ccc(Oc3ccccc3)cc2)OCc2cnnn2CCCC1=O	/	15	0	14	-5[16.7 µM]	15
COc1ccc(S(=O)(=O)Nc2cccc3c2O[C@@H](CN(C)Cc2ccc(C(=O)Nc4ccccc4N)cc2)[C@@H](C)CN([C@H](C)CO)C3=O)cc1	-10	/	0	-9	/	-3
Nc1nc(N)c2c(n1)CN(Cc1ccc(Cl)cc1)C2	23	6	43*	10	26	2
COc1ccc(NC(=O)Nc2ccc3c(c2)CC(=O)N([C@H](C)CO)C[C@H](C)[C@@H](CN(C)Cc2ccc(C(F)(F)F)cc2)O3)cc1	67*	/	0	14	5[16.7 µM]	-18
COc1ccc(C/C(N)=N/OC(=O)Cc2ccc(OC)c(OC)c2)cc1	/	/	0	9	/	-7
CC(C)Cn1c(N)c(C(=O)COC(=O)c2ccc([N+](=O)[O-])o2)c(=O)n(C)c1=O	33	13	43*	2	15	/

Assay outcomes (PubChem)
